The source of these data is ChEMBL document CHEMBL4184143 (J Med Chem, 2017).

The structures appear in SMILES notation. pIC50, pKi: −log10 of the molar value. Where only a bound is given, the exact number is not on record here.

In one experiment the test system is MOLM-13. Kind of experiment: Growth inhibition of human MOLM13 cells after 4 days by WST-8 assay. Format: functional, cell-based. The settings on record: MOLM-13, 96 h. A digest of the protocol:
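MOLM-13 leukemia cells were seeded at 10,000 cells/well and exposed to serially diluted compound for 4 days. Signal was normalized to DMSO controls, and IC50 was fitted by nonlinear regression.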
(In general: Formazan colour is commonly taken as a measure of viable cells.)

Another experiment concerns MV4-11. Kind of experiment: Growth inhibition of human MV4-11 cells after 4 days by WST-8 assay. Format: functional, cell-based. The settings on record: MV4-11, 96 h.
Experiment [1] has as its target T1, Bromodomain-containing protein 4 (Homo sapiens, UniProt O60885). Description: Inhibition of FAM-labeled ZBA248 binding to recombinant human N-terminal His6-tagged BRD4 bromodomain 2 (333 to 460 residues) expressed in Rosetta2 DE3 cells after 30 mins by Flourescence polarization assay. Type of experiment: biochemical.
In experiment [2] the target is T1, Bromodomain-containing protein 4. Description: Inhibition of FAM-labeled ZBA248 binding to recombinant human N-terminal His6-tagged BRD4 bromodomain 1 (44 to 168 residues) expressed in Rosetta2 DE3 cells after 30 mins by Flourescence polarization assay. Format: biochemical.

What is called pIC50 is the IC50 on a negative log10 scale, so that one unit is a factor of ten. In general, pKi refers to −log10 of the Ki, conventionally taken in molar units. With `COc1cc2c(cc1-c1c(C)noc1C)[nH]c1nc(C)nc(-c3cncc4ccccc34)c12`, the pIC50 in the experiment with MOLM-13 was 6.91; in the experiment on MV4-11, 7.33; in experiment [1], 7.90; in experiment [2], 7.45. Also, the results for the pKi in experiment [1] and in experiment [2] were 8.42 and 8.02, respectively.

Regarding `COc1cc2c(cc1-c1c(C)noc1C)[nH]c1ncnc(-c3c[nH]c4ccccc34)c12`, the pIC50 in the experiment on MOLM-13 is 6.69; with MV4-11, 7.24; in experiment [1], 8.26; in experiment [2] it was 7.69. Further, the negative logarithm of the Ki (pKi) was 8.96 in experiment [1] and 8.31 in experiment [2].

On to `COc1cc2c(cc1-c1c(C)noc1C)[nH]c1nc(C)nc(-c3cccc4cnccc34)c12`, for which the pIC50 was 6.18 in the experiment on MOLM-13, 6.53 in the experiment with MV4-11, 6.36 in experiment [1] and 6.35 in experiment [2]. Further, the pKi in experiment [1] was 6.84; in experiment [2], 6.86.

`COc1cc2c(cc1-c1c(C)noc1C)[nH]c1nc(C)nc(-c3cccc4ncccc34)c12`: the negative logarithm of the IC50 (pIC50) in the experiment on MOLM-13 was 7.12; in the experiment on MV4-11 it was 7.55; in experiment [1], 7.81; in experiment [2] it was 7.51. The negative logarithm of the Ki (pKi) in experiment [1] is 8.51; in experiment [2], 8.00.

As to `COc1cc2c(cc1-c1c(C)noc1C)[nH]c1nc(C)nc(-c3cc(C(F)(F)F)nc4ccccc34)c12`, the pIC50 in the experiment on MOLM-13 is 6.01; in the experiment with MV4-11, 7.11; in experiment [1] it was 7.03; in experiment [2] it was 6.41. Further, the negative logarithm of the Ki (pKi) was 7.57 in experiment [1] and 6.91 in experiment [2].

On to `COc1cc2c(cc1-c1c(C)noc1C)[nH]c1ncnc(-c3c(C)n[nH]c3C)c12`, for which the pIC50 with MOLM-13 was 6.63; with MV4-11, 7.00; in experiment [1], 7.20; in experiment [2] it was 7.29. Moreover, the pKi is 7.69 in experiment [1] and 7.71 in experiment [2].

Take `COc1cc2c(cc1-c1c(C)noc1C)[nH]c1ncnc(Cl)c12`: in experiment [1], the pIC50 is 5.75 and the pKi was 6.32. Moreover, in experiment [2], the negative-log IC50 (pIC50) is 5.95 and the negative-log Ki (pKi) is 6.41.

Consider `COc1cc2c(cc1-c1c(C)noc1C)[nH]c1ncnc(-c3c(C)nn(C)c3C)c12`, for which the pIC50 in the experiment on MOLM-13 is 6.71; in the experiment on MV4-11, 7.02; in experiment [1], 7.05; in experiment [2], 7.39. The values for the negative logarithm of the Ki (pKi) in experiment [1] and in experiment [2] were 7.51 and 7.73, respectively.

Consider `COc1cc2c(cc1-c1c(C)noc1C)[nH]c1nc(C)nc(-c3cnc4ccccc4c3)c12`, for which the pIC50 is 6.15 in the experiment with MOLM-13, 6.37 in the experiment with MV4-11, 6.89 in experiment [1] and 6.40 in experiment [2]. Further, the pKi in experiment [1] was 7.37; in experiment [2] it was 6.87.

For `COc1cc2c(cc1-c1c(C)noc1C)[nH]c1ncnc(-n3nnc4ccccc43)c12`, the negative logarithm of the IC50 (pIC50) is below 5.00 in the experiment with MOLM-13, below 5.00 with MV4-11, below 6.00 in experiment [1] and below 6.00 in experiment [2]. The pKi in experiment [1] and in experiment [2] was below 6.00 each time.

In the case of `COc1cc2c(cc1-c1c(C)noc1C)[nH]c1nc(C)nc(-c3cccc4ccncc34)c12`, the pIC50 was 5.94 with MOLM-13, below 6.00 with MV4-11, 6.78 in experiment [1] and 6.50 in experiment [2]. Also, the values for the pKi in experiment [1] and in experiment [2] were 7.28 and 7.10, respectively.

Regarding `COc1cc2c(cc1-c1c(C)noc1C)[nH]c1ncnc(-c3nn(C)c4ccccc34)c12`, the pIC50 is below 5.00 with MOLM-13, below 5.00 with MV4-11, 7.13 in experiment [1] and 6.83 in experiment [2]. The values for the pKi in experiment [1] and in experiment [2] were 7.65 and 7.07, respectively.

Take `COc1cc2c(cc1-c1c(C)noc1C)[nH]c1ncnc(-n3cnc4ccccc43)c12`: the pIC50 in the experiment on MOLM-13 is 6.58; with MV4-11 it was 7.82; in experiment [1], 8.03; in experiment [2], 7.53. Further, the negative-log Ki (pKi) in experiment [1] is 8.55; in experiment [2] it was 8.00.

Consider `COc1cc2c(cc1-c1c(C)noc1C)[nH]c1ncnc(-c3c(C)[nH]c4cnccc34)c12`, for which the pIC50 was 6.90 with MOLM-13, 7.89 in the experiment with MV4-11, 7.59 in experiment [1] and 7.97 in experiment [2]. The pKi in experiment [1] is 8.04; in experiment [2], 8.38.

With `COc1cc2c(cc1-c1c(C)noc1C)[nH]c1ncnc(N[C@H](C)c3ccccn3)c12`, in experiment [1], the pIC50 was 7.58 and the pKi was 7.98. In addition, in experiment [2], the negative-log IC50 (pIC50) was 7.41 and the pKi was 7.92.

`COc1cc2c(cc1-c1c(C)noc1C)[nH]c1ncnc(-c3cc[nH]c3)c12`: the pIC50 was 6.21 in the experiment on MOLM-13, 6.60 in the experiment on MV4-11, 6.97 in experiment [1] and 6.78 in experiment [2]. In addition, the values for the pKi in experiment [1] and in experiment [2] were 7.51 and 7.28, respectively.

On to `COc1cc(-c2nc(C)nc3[nH]c4cc(-c5c(C)noc5C)c(OC)cc4c23)c2ccccc2n1`, for which the pIC50 with MOLM-13 is 6.61; with MV4-11, 7.16; in experiment [1] it was 7.84; in experiment [2] it was 7.14. Besides, the pKi was 8.38 in experiment [1] and 7.50 in experiment [2].

On to `COc1cc2c(cc1-c1c(C)noc1C)[nH]c1ncnc(-c3cnoc3)c12`, for which, in experiment [1], the pIC50 was 5.73 and the pKi is 6.19. In addition, in experiment [2], the pIC50 is 5.69 and the negative logarithm of the Ki (pKi) is 6.18.

In the case of `COc1cc2c(cc1-c1c(C)noc1C)[nH]c1ncnc(-c3cnn4ccccc34)c12`, the pIC50 in the experiment on MOLM-13 is 6.86; in the experiment on MV4-11 it was 7.89; in experiment [1], 7.58; in experiment [2] it was 7.31. Besides, the results for the pKi in experiment [1] and in experiment [2] were 8.19 and 7.55, respectively.

Take `COc1cc2c(cc1-c1c(C)noc1C)[nH]c1ncnc(-n3ccnc3)c12`: the pIC50 was 5.03 with MOLM-13, 5.97 with MV4-11, 5.94 in experiment [1] and 5.84 in experiment [2]. In addition, the pKi was 6.47 in experiment [1] and 6.34 in experiment [2].

Turning to `COc1cc2c(cc1-c1c(C)noc1C)[nH]c1ncnc(-c3c(C)oc4ccccc34)c12`, the pIC50 in the experiment with MOLM-13 is 6.42; with MV4-11 it was 7.54; in experiment [1], 7.91; in experiment [2], 7.49. In addition, the pKi in experiment [1] was 8.55; in experiment [2], 8.03.

For the compound `COc1cc2c(cc1-c1c(C)noc1C)[nH]c1nc(C)nc(-c3cccc4cccnc34)c12`, the pIC50 is 6.48 with MV4-11, 6.71 in experiment [1] and 6.39 in experiment [2]. Also, the results for the pKi in experiment [1] and in experiment [2] were 7.24 and 6.89, respectively.

`COc1cc2c(cc1-c1c(C)noc1C)[nH]c1ncnc(-c3c(C)noc3C)c12`: the negative logarithm of the IC50 (pIC50) with MOLM-13 was 6.15; with MV4-11, 6.74; in experiment [1], 6.79; in experiment [2], 6.99. Besides, the figures for the pKi in experiment [1] and in experiment [2] were 7.16 and 7.39, respectively.

For `COc1cc2c(cc1-c1c(C)noc1C)[nH]c1ncnc(-c3c[nH]c4cnccc34)c12`, the pIC50 in the experiment with MOLM-13 was 6.31; with MV4-11, 6.72; in experiment [1], 7.64; in experiment [2], 7.94. In addition, the pKi in experiment [1] and in experiment [2] was 8.15 throughout.

`COc1cc2c(cc1-c1c(C)noc1C)[nH]c1ncnc(-c3cn[nH]c3)c12`: in experiment [1], the negative-log IC50 (pIC50) was 6.70 and the pKi was 7.24. In addition, in experiment [2], the negative-log IC50 (pIC50) was 6.41 and the pKi is 6.88.
